Cl transport mod: KCC2 (human) Cl- transport modulation; Q9H2X9; KCC2 cells, thallium flux FluoZin-2 fluorescence; B-score of Tl+ flux slope (higher = more flux/activation; lower = inhibition) at 10 µM; hit rate 2.2% among 190,000;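 active = thallium flux slope and its plate-corrected score both differing from the plate sample mean at a set confidence after two filtering rounds, in either direction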;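 note: slope of fluorescence scaled to starting intensity during 10 to 20 s after thallium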
Calpain2 inh: calpain II (pig) inhibition. purified calpain II, fluorogenic peptide substrate, 30 min. inhibition, % at 16 µM. hit rate 0.37% among 220,000. AID 1236;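 active = inhibition above about 50%, limit read from the data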
ROMK primary: modulates human ROMK potassium channel activity; P48048; Tet-inducible ROMK, thallium flux fluorescence; actives lie on both sides; B-score at 10 µM; hit rate 2% among 130,000;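 active = signal ratio slope over the read window, or its plate-corrected B-score, at least 3 SD from the plate mean, either direction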;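 note: B-score of the F/F0 ratio slope over 7 to 12 s after thallium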
Target sequence (P48048 whole entry, looked up): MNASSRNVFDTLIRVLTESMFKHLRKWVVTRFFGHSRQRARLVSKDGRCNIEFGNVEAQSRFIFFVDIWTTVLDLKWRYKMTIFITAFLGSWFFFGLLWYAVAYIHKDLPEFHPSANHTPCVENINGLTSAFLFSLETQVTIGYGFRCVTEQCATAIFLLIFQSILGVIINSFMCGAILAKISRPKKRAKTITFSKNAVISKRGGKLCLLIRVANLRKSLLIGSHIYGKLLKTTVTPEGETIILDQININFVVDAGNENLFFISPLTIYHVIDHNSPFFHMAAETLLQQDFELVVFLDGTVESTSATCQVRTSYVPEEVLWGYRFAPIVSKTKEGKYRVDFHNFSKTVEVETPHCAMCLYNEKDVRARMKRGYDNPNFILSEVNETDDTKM
Arbovirus anti: arbovirus infection inhibition; arbovirus infection cell-based antiviral screen; inhibition, % at 10 µM; hit rate 0.37% among 200,000; in the data active = inhibition above about 30%
MDM2 E3 inh: inhibitors of human Mdm2 E3 ubiquitin ligase | hit rate 0.11% among 210,000 | AID 1230 | cell-based MDM2 ubiquitination luciferase reporter, 2 h; 0 = plate control, 100 = twice control, blank-subtracted | signal enhancement, % at 5 µM;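 active = signal enhancement of 30% or more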;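 note: luminescence tracks abundance of the self-degrading MDM2-luciferase fusion protein; higher signal means inhibition of MDM2 E3 ligase activity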
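Assay system: stable mammalian line carrying autodegrading MDM2–luciferase fusion reporter; Input: 2000 cells in each well; Compound dosing: single-point 5 µM; Schedule: 2 h compound exposure at 37 °C; Signal: SteadyLite luciferase luminescence after 15 min room-temperature reagent incubation; Evaluation: % luminescence enhancement versus blank-corrected plate control mean; Benchmarks: plate controls and plate blanks.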
PKD1 inh: PKD1 (human) kinase inhibition. PKD1 kinase fluorescence polarization assay. inhibition, % (no concentration beside the values). hit rate 0.056% among 200,000; in the data active = inhibition above about 50%
* = called active by the depositor; . = not tested or not shown. Hits are enriched below; roughly 3.7% of the tested compounds scored in any of these assays.

SMILES	Cl transport mod	Calpain2 inh	ROMK primary	Arbovirus anti	MDM2 E3 inh	PKD1 inh
Nc1nc(-c2ccccc2)c(-c2ccc([N+](=O)[O-])cc2)s1	1.34	15.9	-0.235	33.2*	-8.4	1.5
Cc1nc(SCC(=O)NCc2ccco2)c2c(=O)n(C)c(=O)n(CC(C)C)c2n1	-0.0493	-8.0	0.565	6.9	-12.0	1.4
COc1ccccc1N1CCN(C(c2ccc(C)cc2)c2nnnn2C(C)C)CC1 (stereo unspecified)	.	-3.4	-0.276	-1.5	38.1*	1.3
CSc1nsc(/C=C/Nc2ccc(F)cc2)c1C#N	-0.714	-38.5	.	7.5	35.1*	-5.2
CC(CCc1ccccc1)NC(=O)c1ccco1 (stereo unspecified)	1.74	27.1	0.128	0.1	-12.8	-1.4
C=CCn1c(Sc2nc(C)cs2)nc2c1c(=O)[nH]c(=O)n2C	-0.109	53.2*	.	3.1	0.1	2.4
CCC(=O)N1c2ccc(C)cc2C2=NNC(=S)NC21O (stereo unspecified)	5.36*	18.6	0.101	-3.7	-7.9	0.0
Cc1cnc(C(=O)Nc2cc(S(=O)(=O)N3CCOCC3)ccc2N2CCN(C)CC2)cn1	0.402	1.6	.	11.6	-45.8	-3.7
CC(C)Cc1csc(NC(=O)c2ccc(F)cc2)c1C(=O)O	0.24	6.9	.	48.3*	-7.8	-7.1
Cc1ccc(S(=O)(=O)Nc2nc3ccccc3nc2Nc2cccc(S(=O)(=O)N3CCCC3)c2)cc1	0.205	-14.3	-2.2	-15.6	-11.4	-5.0
O=C1OC(c2cccc([N+](=O)[O-])c2)C2(CCCC2)C(=O)C12CCCCC2 (stereo unspecified)	0.0336	52.9*	0.321	18.4	.	4.4
COc1ccc(S(=O)(=O)N(C)C)cc1NC(=O)COC(=O)c1nn(C)c(=O)c2ccccc12	-0.851	-20.4	0.192	8.3	1.9	-0.8
O=C(O)c1ccccc1N/N=C/c1c(Sc2nnnn2-c2ccccc2)nc2ccccn2c1=O	-1.67	6.3	.	.	-4.8	.
CCCCOc1ccc(C(=O)N/C(=C\c2cccc([N+](=O)[O-])c2)C(=O)OCCC)cc1	-0.338	14.2	0.506	6.9	-28.0	2.1
Cc1cccc(OCC(=O)Nc2cccc(C(=O)Nc3ccccc3C(=O)O)c2)c1	-4.82	-5.1	.	55.3*	-12.4	0.7
COC(=O)NC(=S)Nc1ccc(Oc2ccc(Cl)cc2Cl)c(Cl)c1	10.8*	1.8	0.729	-24.0	.	-5.9
CN1CCN(c2oc(-c3ccco3)nc2S(=O)(=O)c2ccccc2)CC1	0.0835	0.2	.	5.1	4.1	-4.8
S=C(N/N=C/c1ccccc1)N1CCOCC1	16.3*	20.4	.	-10.3	-2.6	6.1
Cc1ccc(Nc2nnc(SCC3CCCCO3)s2)cc1 (stereo unspecified)	0.0903	38.4	0.165	-4.7	848.3*	0.2
O=c1c2cc(F)ccc2[nH]c(=S)n1CCCN1CCOCC1	6.44*	8.0	.	11.0	-17.9	-5.0
CCN(CC)S(=O)(=O)c1ccc(NC(=O)c2nc3nc(C)cc(C)n3n2)cc1	1.28	-7.7	.	.	.	.
CCc1cc(C(=O)NNC(=S)Nc2cc(C)ccc2C)cs1	10.2*	-15.7	.	-4.3	9.9	4.5
COc1ccc(-c2cc(C(=O)NCc3cn(C)nc3C)c3ccccc3n2)cc1OC	-0.903	52.3*	-1.19	-6.7	1.8	-6.8
Cc1ccc(S(=O)(=O)N2CCCCC2)cc1NC(=O)CSc1nncn1-c1ccccc1	-2.27	-22.6	1.1	6.9	4.4	-2.7
COc1ccc(C2N=C(Nc3ccc(C)cc3)Nc3nc(C)cc(=O)n32)cc1 (stereo unspecified)	0.717	-40.3	0.482	5.0	-13.9	-7.3
SMILES	Cl transport mod	Calpain2 inh	ROMK primary	Arbovirus anti	MDM2 E3 inh	PKD1 inh
O=C(NNC(=S)Nc1ccccc1Cl)c1ccncc1	-0.308	-16.7	-0.741	.	3.6	.
CC(=O)OC1CSc2nc3ccccc3n2C1 (stereo unspecified)	-2.5	-11.8	.	-1.2	-17.1	-1.8
Cc1oc(-c2ccccc2Cl)nc1CSCC(=O)N1CCCC1	.	-2.6	.	32.7*	0.4	2.4
NC(=O)c1ccccc1N/C=C/C(=O)c1ccccc1	-0.206	-16.3	.	-2.4	-59.6	0.6
CCc1nnc(NC(=O)CSc2ccc(-c3ccc(C)cc3)nn2)s1	2.46	14.2	1.49	-0.4	-24.0	-5.6
CN(C)c1ccc(/C=N/NC(=O)c2ccccc2)cc1	1.06	27.8	0.715	-8.2	-23.6	2.3
Cc1cc(C)c2c(=O)[nH]c(SCC(=O)c3ccc(C)c(C)c3)nc2n1	-0.198	-4.2	-0.119	34.9*	-3.6	6.4
CC(=O)Nc1nc(-c2ccc3c(c2)CCN3S(C)(=O)=O)cs1	.	-31.1	0.0172	-2.8	-7.4	-0.2
CCn1c(-c2cc(-c3cccc(OC)c3)nc3ccccc23)n[nH]c1=S	2.71*	-8.6	0.0744	-23.1	-8.7	5.7
Cc1ccc2nc(-c3cccs3)oc(=O)c2c1	-0.833	-30.6	1.04	3.7	-12.2	-4.6
COc1ccc(N2CCN(C(=S)NC(=O)c3cccs3)CC2)c([N+](=O)[O-])c1	89.8*	11.2	3.45*	1.7	-6.6	-2.0
O=C(NC(=S)N1CCCCC1)C12CC3CC(CC(C3)C1)C2	35.4*	-18.4	.	-2.9	-10.9	-6.3
CN(C)N=Nc1nc2c(c(=O)n(C)c(=O)n2C)n1CC1CO1 (stereo unspecified)	1.63	14.6	.	.	-6.6	.
CC(C)(C)C(=O)NC(=S)NNC(=O)c1ccc(-c2ccccc2)cc1	86.6*	-69.1	6.09*	-17.9	27.9	-7.2
CC(=O)c1c(C)[nH]c(C(=O)CSc2ncnc3sc(-c4ccccc4)cc23)c1C	28.8*	-73.7	.	-9.4	-12.2	-6.7
O=C1c2cccc3cccc(c23)C(=O)N1CCCN1CCN(c2ccc(F)cc2)CC1	-0.836	54.1*	-1.69	13.2	-4.2	-2.1
COc1ccccc1OCC(=O)Nc1ccc(S(=O)(=O)Nc2nc(C)cc(C)n2)cc1	-0.0119	-23.7	.	-5.1	-6.8	2.7
Cc1sc(N)c(C(=O)c2ccccc2Cl)c1C	-3.45	21.9	0.102	-4.8	-5.9	13.6
CCc1cc(-c2n[nH]c(=S)n2CC)cs1	0.176	-7.7	-0.0264	-5.2	-4.0	-1.1
O=C1CCCc2nc3c(cc21)C(O)Oc1c-3ccc2ccccc12 (stereo unspecified)	-0.329	-24.1	-0.931	3.3	-10.4	4.0
Cc1cccc(/C=C/C(=O)c2ccc(N3CCOCC3)cc2)c1	-1.33	53.3*	-0.57	17.3	-10.2	1.1
c1ccc(CCNc2ncnc3scc(C4COc5ccccc5O4)c23)cc1 (stereo unspecified)	-0.199	60.0*	-2.16	-22.2	-17.9	14.7
COc1ccc(OC(C)C(=O)Nc2ccccc2C(F)(F)F)cc1 (stereo unspecified)	-0.0177	12.4	.	-8.2	261.7*	4.7
O=C1CC(c2cccc(Cl)c2)CC(O)=C1C=NC1CCCC1 (stereo unspecified)	0.00302	17.4	-1.05	-3.9	32.2*	-7.9
Cc1ccc(S(=O)(=O)Nn2c(C)ccc2C)cc1	.	-67.1	0.407	10.4	-18.1	9.0
O=C(Nc1ccc(N2CCCC2)c(Cl)c1)c1ccc([N+](=O)[O-])cc1	2.13	13.1	0.27	3.8	.	7.8
O=C1C(Cl)=C(N2CCCCC2)C(=O)C(Cl)=C1c1cnc(N2CCCCC2)s1	0.227	-101.0	.	2.7	72.5*	-4.8

Assay outcomes (PubChem)
